High-throughput results from PubChem.
H9c2 protect: protects H9c2 cardiomyocytes from peroxide injury; H2O2 injury protection, ATPLite, 2 h; protection from H2O2 cell death, % at 20 µM; 360,000 tested, 0.63% active;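 active means compounds giving at least 50% protection of heart cells from peroxide-induced death in the single-dose screen, raw or plate-pattern-corrected value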;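 further: 0% = DMSO wells with peroxide and 100% = DMSO wells without peroxide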
PKA-R2B activ: activates the human PKA-R2B holoenzyme complex; P22694+P31323; PKA-R2B holoenzyme dissociation, Cy5-IP20 fluorescence polarization; R2B truncated from residue 108, S112A mutant; 0% DMSO only, 100% 113 µM cGMP; activation, % at 11.4 µM; 340,000 tested, 0.079% active; AID 504700;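 active means activation above a cutoff set at the mean over all compounds plus 3 SD, cut at about 18% in these data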;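 further: higher means more holoenzyme dissociation and a rise in polarization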
Target sequence (P31323 whole entry, looked up, other chains not shown, the tested form may be a part): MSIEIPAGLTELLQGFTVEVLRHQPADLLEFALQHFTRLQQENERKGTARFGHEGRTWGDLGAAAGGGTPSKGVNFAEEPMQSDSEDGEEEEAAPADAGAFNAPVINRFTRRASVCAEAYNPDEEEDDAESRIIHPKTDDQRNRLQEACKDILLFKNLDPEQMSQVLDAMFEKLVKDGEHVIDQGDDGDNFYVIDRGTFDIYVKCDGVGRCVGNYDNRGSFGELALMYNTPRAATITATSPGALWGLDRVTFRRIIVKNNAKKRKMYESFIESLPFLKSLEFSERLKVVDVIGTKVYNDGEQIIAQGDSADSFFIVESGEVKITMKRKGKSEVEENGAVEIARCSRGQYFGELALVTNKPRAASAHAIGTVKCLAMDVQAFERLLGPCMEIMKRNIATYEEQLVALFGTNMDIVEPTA
PKA-R1A act: activates the PKA-R1A holoenzyme complex; PKA-R1A dissociation, Cy5-IP20 fluorescence polarization; scaled: DMSO 0%, 113 µM cGMP 100%; activation, % at 11.4 µM; 340,000 tested, 0.083% active;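 active means percent activation above the mean of all tested compounds plus 3 SD, cut at about 19% in these data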;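 further: higher means more PKAc released from R1A so a rise in polarization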
TbMetRS inhib: Trypanosoma brucei MetRS inhibition; purified T. brucei MetRS, ATP depletion, Kinase-Glo luminescence; AID 624268; inhibition, % at 11.9 µM; 360,000 tested, 0.4% active;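 active means inhibition above a per-plate cutoff of the control wells' mean inhibition plus 3 SD, cut at about 5.5% in these data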;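 further: 0% = DMSO wells median and 100% = median of wells with control inhibitor compound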
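Test system: purified T. brucei MetRS enzyme. Also added: ATP, methionine and E. coli bulk tRNA substrates. Compound: 11.9 µM single point. Schedule: 15 min enzyme-compound preincubation, 2 h reaction, 10 min detection, 25 °C. Signal: luciferase luminescence of residual ATP, Kinase-Glo. Evaluation: percent inhibition versus plate control medians. Controls: DMSO wells, low control.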
Rin1 Abl inh: inhibitors of human Rin1-Abl protein interaction; AID 588664; TR-FRET Rin1/Abl binding, biochemical; inhibition, % at 7.35 µM; 360,000 tested, 0.4% active; P00519+Q13671; in the data active means inhibition above about 5%, passing the limit was not always enough
Numbers without * were called inactive; · = not tested or not shown. Hits are enriched below; roughly 1.5% of the tested compounds scored in any of these assays.

SMILES	H9c2 protect	PKA-R2B activ	PKA-R1A act	TbMetRS inhib	Rin1 Abl inh
Cc1onc(-c2ccccc2Cl)c1C(=O)N/N=C(\N)COc1ccc(Cl)cc1	60.2*	-7.8	-8.3	-0.2	-4.8
COc1cc(/C=C2\COC/C(=C\c3ccc(O)c(OC)c3)C2=O)ccc1O	53.4*	-13.8	1.2	-0.2	4.0
O=C1c2ccccc2C(=O)N1CCCCSc1nc2ccccc2c(=O)n1CCCN1CCOCC1	58.6*	-0.8	5.3	-0.4	-0.2
O=C(Nc1ccn(CCOC(=O)c2ccccc2)c(=O)n1)c1ccccc1	-1.3	·	·	-1.0	14.3
CCOc1ccc(S(=O)(=O)N2CCC(C(=O)NCC3CCCO3)CC2)cc1Cl (stereo unspecified)	-4.3	-2.4	2.3	-1.1	1.2
CC1=NN(c2nc(-c3ccc(F)cc3)cs2)C(=O)C1	5.0	1.7	-5.9	0.6	-3.0
Cc1ccc(NC2CCCN(C(=O)c3cccnc3)C2)cc1C (stereo unspecified)	3.7	-7.8	-5.3	0.0	0.9
CC(C)n1nc(C(=O)OCC(=O)c2c[nH]c3ccccc23)c2ccccc2c1=O	62.4*	0.0	-4.2	0.4	-0.9
COc1ccc(NC(=O)N(C)[C@H]2C[C@H]3c4[nH]c5ccc(-c6ccc(OC)cc6)cc5c4CCN3C[C@H]2[C@H](C)O)cc1	-1.1	-12.9	0.0	-2.2	-3.1
O=C(O)c1ccc(S(=O)(=O)c2ccc3c(c2)C(=O)N(NC(=O)c2cccnc2)C3=O)cc1	-5.8	-0.2	-12.8	0.5	-1.7
CC1CCCC(C)N1C(=O)CSc1nc(N)c(-c2ccccc2)c(=O)[nH]1 (stereo unspecified)	4.0	-6.7	5.0	-0.4	1.6
COc1ccc2nc(C)[nH]c(=O)c2c1	-4.3	1.9	4.3	0.4	-0.9
CCCCCOC(=O)NC1CCS(=O)(=O)C1 (stereo unspecified)	1.9	-4.8	4.2	-0.7	-3.0
COc1ccc(Cl)c2c1[nH]c1nc(SCc3cccnc3)nnc12	-1.9	-2.6	-4.5	-0.6	-1.0
Cc1ccc(NC(=O)COC(=O)c2ccc(C)c(S(=O)(=O)N3CCOCC3)c2)cc1	-7.8	-2.6	4.4	-0.2	1.0
CC(C(=O)NC1CCCC1)N(C(=O)Cn1nnc(-c2ccc(F)cc2)n1)c1ccccc1F (stereo unspecified)	64.0*	-5.4	0.1	-0.1	-1.7
CCOc1ccccc1/C=N/NC(=O)c1nnn(-c2nonc2N)c1CN1CCCCCC1	-0.5	-6.8	-5.6	-0.2	0.0
O=C(NCc1ccccc1F)Nc1ccc([N+](=O)[O-])cc1	-15.6	0.0	-3.9	0.6	0.7
CC(C)(C)N(Cc1ccccc1)C(=O)COC(=O)CSc1ccc([N+](=O)[O-])cc1	-5.5	6.1	-0.2	-0.2	1.0
O=C(Nc1ccn(C2CC(OC(=O)c3ccccc3)C(CO)O2)c(=O)n1)c1ccccc1 (stereo unspecified)	27.3	-0.9	1.1	-0.1	9.1*
COc1ccc(/C=C/C(=O)c2ccccc2O)cc1CN1CCOCC1	83.5*	-6.3	8.1	-1.2	-1.7
Cc1c(C=O)c2ccccn2c1C(=O)c1ccccc1	18.6	-1.5	-8.9	-1.2	-0.1
Cc1cccc(OCCn2c(NC(=O)c3ccco3)nc3ccccc32)c1	61.6*	7.1	-4.0	0.3	-3.6
C[C@@H](NC(=O)/C(C#N)=C/c1ccc(O)c(O)c1)c1ccccc1	61.7*	8.8	-8.4	-1.0	-4.3
COc1ccc(S(=O)(=O)N(CCCN2CCCC2=O)Cc2cc3cc(C)c(C)cc3[nH]c2=O)cc1	46.8*	-0.1	-5.5	-1.3	1.8
SMILES	H9c2 protect	PKA-R2B activ	PKA-R1A act	TbMetRS inhib	Rin1 Abl inh
Cc1nc2ccccc2c(=O)n1/N=C/c1ccc(O)cc1O	0.1	-1.9	-2.9	-0.2	2.5
CCN(C[C@H]1N[C@@](Cc2ccccc2)(C(=O)OC)[C@H]2C(=O)N(C)C(=O)[C@@H]12)S(=O)(=O)c1ccc(OC)cc1	60.0*	0.6	-6.6	-0.1	-5.1
COc1cccc(C(c2nnnn2Cc2ccccc2)N2CCN(C3CCCC3)CC2)c1OC (stereo unspecified)	95.1*	4.1	-3.4	-0.2	1.8
Cc1ccc(C(C)C)c(OCC(=O)NN2C(=O)c3ccccc3C2=O)c1	-3.0	-5.3	-4.2	-0.8	-1.8
COc1cc(/C=C/C(=O)OCC(=O)N2c3ccccc3NC(=O)C2(C)C)cc(OC)c1OC	76.4*	-4.2	-10.5	-0.2	1.0
COc1ccccc1-c1cc(NC=O)c2ncc(-c3cccc(C(C)=O)c3)n2c1	60.0*	·	·	-0.2	-6.7
O=C(O)C(c1ccccc1)C(O)c1ccc2c(c1)OCO2 (stereo unspecified)	1.0	-8.1	-3.8	0.3	-0.8
O=C(N/N=C/c1cn(-c2ccccc2)nc1-c1cccs1)c1ccncc1	53.6*	-5.7	-8.5	-1.0	-2.6
Cc1ccc(C(=O)O)cc1NC(=O)CSc1ncnc2sc3c(c12)CCC3	3.1	-7.8	-9.2	-1.2	0.7
COc1cc(NC(=O)c2ccc(-c3cccnc3)c3ccoc23)cc(OC)c1OC	25.2	·	·	0.0	-3.0
COc1cc(NC(=O)c2ccco2)c(C(=O)OCC(=O)c2c[nH]c3ccccc23)cc1OC	66.3*	-1.3	-6.5	0.3	-0.2
O=C(N/N=C/c1ccc(O)c(O)c1)c1ccc(CSc2cccc3cccnc23)cc1	88.1*	1.1	-3.4	0.1	-1.6
COc1ccc(NC(=O)CSc2nnnn2-c2ccc(OC)cc2)cc1	-0.6	-5.6	-4.4	-1.4	1.4
Cc1nn(-c2ccccc2)c(N2CCCC2)c1/C=N/NC(=O)c1cc(-c2ccccn2)nc2ccccc12	56.6*	-5.2	-10.8	-0.6	-3.9
CCOC(=O)C(C)/C(C)=N/NC(=O)c1cc2ccccc2cc1O (stereo unspecified)	60.6*	-0.3	2.8	0.6	-3.4
COc1ccc(NC(=O)CC2C(=O)N(C)C(=S)N2Cc2cccs2)cc1 (stereo unspecified)	0.0	-7.2	-11.4	0.1	2.3
COc1cc(OC)cc(-c2c(-c3cccs3)c3cc(-c4ccc(CN5CCOCC5)cc4)ccc3n2C)c1	-5.8	-2.7	-10.2	-0.3	0.0
